Published values of several laboratories.
Each line is one published result; the experiments were not run side by side. ≈ marks a conversion by molar mass, not a printed value.
Organism: Klebsiella pneumoniae

SMILES	assay	test system	setting	measurement	value
COc1cc(C=Nc2ccc(C)cc2Cl)ccc1O	microbial growth, disc diffusion		2000 µg/mL, 24 h	inhibition zone	15 mm
CC(C)(C)OC(=O)N[C@H]1CCN(c2cc(C(=O)NCC(=O)O)ccc2NC(=O)c2cc(Br)c(Br)[nH]2)C1	microbial growth, broth dilution	ATCC700603		MIC	> 32 µg/mL
C[C@@H](O)[C@H]1C(=O)N2C(C(=O)O)=C(S[C@@H]3CN[C@H](C(=O)N(C)C)C3)[C@H](C)[C@H]12	microbial growth, broth dilution		clinical isolate	MIC90	1020 µg/mL (≈ 2670 µM)
Cl.N[C@H]1CCN(c2cc(C(=O)NCC(=O)O)ccc2NC(=O)c2cc(Br)c(Br)[nH]2)C1	microbial growth, broth dilution	ATCC700603		MIC	> 32 µg/mL
CCC(C)CCCC(=O)N[C@@H](CCN)C(=O)N[C@H](C(=O)N[C@@H](CCN)C(=O)N[C@H]1CCNC(=O)[C@H]([C@@H](C)O)NC(=O)[C@H](CCN)NC(=O)[C@H](CCN)NC(=O)[C@H](CC(C)C)NC(=O)[C@@H](CC(C)C)NC(=O)[C@H](CCN)NC1=O)[C@@H](C)O (stereo partly drawn)	microbial growth, broth dilution			MIC	0.5 µg/mL
Cc1[nH]c(C(=O)Nc2ccc(C(=O)NCC(=O)O)cc2N2CC[C@H](N)C2)c(Cl)c1Cl.Cl	microbial growth, broth dilution	ATCC700603		MIC	> 32 µg/mL
C[C@H]1COc2c(N3CCN(C)CC3)c(F)cc3c(=O)c(C(=O)O)cn1c23	microbial growth, broth dilution			MIC	> 16 µg/mL
COc1cc(C=Nc2ccccc2Br)ccc1O	microbial growth, disc diffusion		2000 µg/mL, 24 h	inhibition zone	14.7 mm
CC(C)(O/N=C(\C(=O)N[C@@H]1C(=O)N2C(C(=O)[O-])=C(C[n+]3ccccc3)CS[C@H]12)c1csc(N)n1)C(=O)O	microbial growth, broth dilution	ATCC13883	20 h	MIC	< 0.5 µg/mL
CN[C@H](CC(C)C)C(=O)N[C@H]1C(=O)N[C@@H](CC(N)=O)C(=O)N[C@H]2C(=O)N[C@H]3C(=O)N[C@H](C(=O)N[C@H](C(=O)O)c4cc(O)cc(O)c4-c4cc3ccc4O)[C@H](O)c3ccc(c(Cl)c3)Oc3cc2cc(c3O[C@@H]2O[C@H](CO)[C@@H](O)[C@H](O)[C@H]2O[C@H]2C[C@](C)(N)[C@H](O)[C@H](C)O2)Oc2ccc(cc2Cl)[C@H]1O	microbial killing	ATCC27736		MBC	1000 µg/mL (≈ 690 µM)
C[C@@H](O)[C@H]1C(=O)N2C(C(=O)O)=C(SCCN=CN)C[C@H]12	microbial growth, disc diffusion		2000 µg/mL, 24 h	inhibition zone	20.5 mm
O=C(O)c1cn(C2CC2)c2cc(N3CCNCC3)c(F)cc2c1=O	microbial growth	ATCC700603		MIC	32 µM
